Measured values published in ChEMBL document CHEMBL3804761, “Synthesis of a stable and orally bioavailable englerin analogue” (Bioorg Med Chem Lett, 2016).

How the values were obtained:
Assay type in all cases: functional
[1] = Growth inhibition of human SKOV3 cells assessed as cell growth at 10 uM incubated for 48 hrs by sulforhodamine B assay relative to control; conditions: SK-OV-3, 48 h, read-out: Activity
Summary of the method: (§1)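 Run in the standard NCI 60-cell-line screen. Cells were exposed to drug for two days, and the read-out was sulforhodamine B staining. Compound was tested at a single final concentration of 10 µM in every line, and results are reported as growth percent.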

[2] = Growth inhibition of human OVCAR4 cells assessed as cell growth at 10 uM incubated for 48 hrs by sulforhodamine B assay relative to control; conditions: OVCAR-4, 48 h, read-out: Activity; summary of the method: as §1
[3] = Growth inhibition of human TK10 cells incubated for 48 hrs by sulforhodamine B assay; conditions: TK-10, 48 h
Summary of the method: (§2)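 Tested in the standard NCI 60-cell-line protocol with two-day drug exposure and a sulforhodamine B endpoint. Compounds were first screened at a single final concentration of 10 µM, reported as growth percent. They were then run as five 10-fold dilutions starting from a high concentration of 100 µM to give dose-response curves.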

[4] = Growth inhibition of human SNB75 cells incubated for 48 hrs by sulforhodamine B assay; conditions: SNB-75, 48 h; summary of the method: as §2
[5] = system: NCI-H460; experiment: Growth inhibition of human NCI-H460 cells assessed as cell growth at 10 uM incubated for 48 hrs by sulforhodamine B assay relative to control; conditions: NCI-H460, 48 h, read-out: Activity; summary of the method: as §1
[6] = Growth inhibition of human HOP92 cells assessed as cell growth at 10 uM incubated for 48 hrs by sulforhodamine B assay relative to control; conditions: HOP-92, 48 h, read-out: Activity
Summary of the method: (§3)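 Single-dose screen in the NCI 60-cell-line panel at one final concentration of 10 µM. Two-day drug exposure with a sulforhodamine B endpoint. Values are growth percent for each cell line.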

[7] = system: SK-MEL-28; experiment: Growth inhibition of human SK-MEL-28 cells assessed as cell growth at 10 uM incubated for 48 hrs by sulforhodamine B assay relative to control; conditions: SK-MEL-28, 48 h, read-out: Activity; summary of the method: as §1
[8] = system: NCI-H322M; experiment: Growth inhibition of human NCI-H322M cells incubated for 48 hrs by sulforhodamine B assay
Summary of the method: (§4)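 NCI 60-cell-line panel, standard protocol. Cells exposed to compound for two days, growth read by sulforhodamine B staining. Tested at five 10-fold dilutions, top concentration 100 µM, to give dose-response curves.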

[9] = system: A498; experiment: Growth inhibition of human A498 cells assessed as cell growth at 10 uM incubated for 48 hrs by sulforhodamine B assay relative to control; conditions: A498, 48 h, read-out: Activity
[10] = Growth inhibition of human OVCAR3 cells assessed as cell growth at 10 uM incubated for 48 hrs by sulforhodamine B assay relative to control; conditions: OVCAR-3, 48 h, read-out: Activity; summary of the method: as §1
[11] = system: NCI-H460; experiment: Growth inhibition of human NCI-H460 cells incubated for 48 hrs by sulforhodamine B assay; conditions: NCI-H460, 48 h; summary of the method: as §4
[12] = system: CCRF-CEM; experiment: Growth inhibition of human CCRF-CEM cells incubated for 48 hrs by sulforhodamine B assay; summary of the method: as §4
[13] = Growth inhibition of human OVCAR8 cells incubated for 48 hrs by sulforhodamine B assay; conditions: OVCAR-8, 48 h; summary of the method: as §4
[14] = Growth inhibition of human UO31 cells incubated for 48 hrs by sulforhodamine B assay; conditions: UO-31, 48 h; summary of the method: as §2
[15] = Growth inhibition of human Hs 578T cells incubated for 48 hrs by sulforhodamine B assay
[16] = Growth inhibition of human HL-60(TB) cells assessed as cell growth at 10 uM incubated for 48 hrs by sulforhodamine B assay relative to control; conditions: HL-60, 48 h, read-out: Activity; summary of the method: as §3
[17] = Growth inhibition of human SF268 cells incubated for 48 hrs by sulforhodamine B assay; conditions: SF-268, 48 h; summary of the method: as §4
[18] = Growth inhibition of human OVCAR5 cells assessed as cell growth at 10 uM incubated for 48 hrs by sulforhodamine B assay relative to control; conditions: OVCAR-5, 48 h, read-out: Activity; summary of the method: as §1
[19] = Growth inhibition of human OVCAR3 cells incubated for 48 hrs by sulforhodamine B assay; conditions: OVCAR-3, 48 h; summary of the method: as §4
[20] = system: A549; experiment: Growth inhibition of human A549/ATCC cells incubated for 48 hrs by sulforhodamine B assay; conditions: A549, 48 h; summary of the method: as §4
[21] = Growth inhibition of human OVCAR8 cells assessed as cell growth at 10 uM incubated for 48 hrs by sulforhodamine B assay relative to control; conditions: OVCAR-8, 48 h, read-out: Activity; summary of the method: as §1
[22] = system: NCI-H322M; experiment: Growth inhibition of human NCI-H322M cells assessed as cell growth at 10 uM incubated for 48 hrs by sulforhodamine B assay relative to control; conditions: read-out: Activity; summary of the method: as §1
[23] = system: NCI-H522; experiment: Growth inhibition of human NCI-H522 cells incubated for 48 hrs by sulforhodamine B assay; conditions: NCI-H522, 48 h; summary of the method: as §4
[24] = system: CCRF-CEM; experiment: Growth inhibition of human CCRF-CEM cells assessed as cell growth at 10 uM incubated for 48 hrs by sulforhodamine B assay relative to control; conditions: read-out: Activity; summary of the method: as §3
[25] = Growth inhibition of human SW620 cells assessed as cell growth at 10 uM incubated for 48 hrs by sulforhodamine B assay relative to control; conditions: SW-620, 48 h, read-out: Activity; summary of the method: as §1
[26] = system: NCI-H23; experiment: Growth inhibition of human NCI-H23 cells assessed as cell growth at 10 uM incubated for 48 hrs by sulforhodamine B assay relative to control; conditions: NCI-H23, 48 h, read-out: Activity; summary of the method: as §1
[27] = Growth inhibition of human SF539 cells incubated for 48 hrs by sulforhodamine B assay; conditions: SF-539, 48 h; summary of the method: as §4
[28] = Growth inhibition of human SF295 cells incubated for 48 hrs by sulforhodamine B assay; conditions: SF-295, 48 h; summary of the method: as §4
[29] = read-out: pLC50 (the source's name) (converted)

CC(C)[C@@]12C[C@@H](NC(=O)CO)[C@@](C)(O1)[C@@H]1CC[C@@H](C)[C@H]1[C@@H]2OC(=O)/C=C/C1CCCCC1
97.7%: growth at 10 µM [22]
111%: growth at 10 µM [16]
10 µM: GI50 [14]
103%: growth at 10 µM [1] | growth at 10 µM [5]
128%: growth at 10 µM [24]
41%: growth at 10 µM [9]
98.6%: growth at 10 µM [2]
98.9%: growth at 10 µM [7]
6.17 µM: GI50 ([15]; read-out: GI50) | GI50 ([15]; read-out: pGI50 (converted))
120%: growth at 10 µM [6]
28.2 µM: GI50 [13]
107%: growth at 10 µM [21]
102%: growth at 10 µM [25]
18.6 µM: TGI ([15]; read-out: pTGI (converted))
110%: growth at 10 µM [10]
30.2 µM: TGI ([14]; read-out: pTGI (converted))
99.4%: growth at 10 µM [26]
> 44.7 µM: GI50 [3] | CC50 [3, 29] | TGI ([3]; read-out: pTGI (converted)) | GI50 [4] | LC50 [4] | TGI ([4]; read-out: pTGI (converted)) | GI50 [8] | LC50 [8] | TGI ([8]; read-out: pTGI (converted)) | GI50 [11] | CC50 [11, 29] | TGI ([11]; read-out: pTGI (converted)) | GI50 [12] | CC50 [12, 29] | TGI ([12]; read-out: pTGI (converted)) | LC50 (concentration killing 50% of cells) [13] | TGI ([13]; read-out: pTGI (converted)) | CC50 [14, 29] | CC50 [15, 29] | GI50 [17] | LC50 (lethal concentration, 50% net cell kill) [17] | TGI ([17]; read-out: pTGI (converted)) | GI50 [19] | LC50 [19] | TGI ([19]; read-out: pTGI (converted)) | GI50 [20] | LC50 [20] | TGI ([20]; read-out: pTGI (converted)) | GI50 [23] | LC50 [23] | TGI ([23]; read-out: pTGI (converted)) | GI50 [27] | LC50 [27] | TGI ([27]; read-out: pTGI (converted)) | GI50 [28] | LC50 (concentration causing 50% net cell kill) [28] | TGI ([28]; read-out: pTGI (converted))
92.6%: growth at 10 µM [18]
